Measured values published in ChEMBL document CHEMBL1124186, “Synthesis and evaluation of tylosin-related macrolides modified at the aldehyde function: a new series of orally effective antibiotics” (1988).
In brackets after ≈: the same amount, converted by molar mass.

Experiments:
Haemophilus influenzae = assay: In vitro antimicrobial activity against Haemophilus influenzae.; assay type: functional
Staphylococcus aureus = assay: In vitro antimicrobial activity against Staphylococcus aureus X1; assay type: functional
Streptococcus pyogenes [1] = assay: […] effective dose against Streptococcus pyogenes C203 when administered orally; assay type: functional; details: po
Streptococcus pyogenes [2] = assay: […] effective dose against Streptococcus pyogenes C203 when administered sc; assay type: functional
Procedure, shortened: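 Infected mice (S. pyogenes C203) were treated subcutaneously 1 and 5 h postinfection with 0.25 mL of antibiotic in 10% aqueous ethanol, with tartaric acid added when needed to dissolve it. A range of concentrations was given. The value is the ED50 expressed as mg/kg × 2.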

Streptococcus pyogenes [3] = assay: In vivo effective dose against experimental infections in rodent caused by Streptococcus pyogenes C203 when administered sc; assay type: functional
Streptococcus pneumoniae = assay: In vitro antimicrobial activity against Streptococcus pneumoniae; assay type: functional
[4] = tested on: Staphylococcus epidermidis; assay: In vitro antimicrobial activity against Staphylococcus epidermidis EPI1; assay type: functional
Enterococcus faecium = assay: In vitro antimicrobial activity against Streptococcus faecium X66; assay type: functional, streptococcus fae-cium
Streptococcus pyogenes [5] = assay: (§1) In vitro antimicrobial activity against Streptococcus pyogenes C203; assay type: functional
Streptococcus pyogenes [6] = assay: as §1; assay type: functional; remark: listed apart in the source
Streptococcus pyogenes [7] = assay: In vivo effective dose against experimental infections in rodent caused by Streptococcus pyogenes C203 when administered orally; assay type: functional; details: po

CC[C@H]1OC(=O)C[C@@H](O)[C@H](C)[C@@H](O[C@@H]2O[C@H](C)[C@@H](O[C@H]3C[C@@](C)(O)[C@@H](O)[C@H](C)O3)[C@H](N(C)C)[C@H]2O)[C@@H](CC=O)C[C@@H](C)C(=O)/C=C/C(C)=C/[C@@H]1CO[C@@H]1O[C@H](C)[C@@H](O)[C@@H](O)[C@H]1OC [MACROCIN]
MIC (Haemophilus influenzae): 16 mg/L (≈ 17.7 µM)
MIC (Staphylococcus aureus): 0.5 mg/L (≈ 0.554 µM)
ED50 (Streptococcus pyogenes [1]): > 80 mg/kg
ED50 (Streptococcus pyogenes [2]): < 1.2 mg/kg
ED50 (Streptococcus pyogenes [3]): 1.9 mg/kg
MIC (Streptococcus pneumoniae): 1 mg/L (≈ 1.11 µM)
MIC [4]: 1 mg/L (≈ 1.11 µM)
MIC (Enterococcus faecium): 2 mg/L (≈ 2.22 µM)
MIC (Streptococcus pyogenes [5]): 0.25 mg/L (≈ 0.277 µM)
MIC (Streptococcus pyogenes [6]): 0.25 mg/L (≈ 0.277 µM)
ED50 (Streptococcus pyogenes [7]): 71 mg/kg
